The text below walks through data of ChEMBL document CHEMBL4351006, “A new exploration towards aminothiazolquinolone oximes as potentially multi-targeting antibacterial agents: Design, synthesis and evaluation acting on microbes, DNA, HSA and topoisomerase IV” (Eur J Med Chem, 2019).

Values after ≈ are worked out from the molar mass of the structure shown.

One assay concerns Enterococcus faecalis. In words: Antibacterial activity against Enterococcus faecalis assessed as reduction in bacterial cell viability incubated for 24 hrs by two fold serial dilution method. Type of assay: functional. In short, it runs like this: (§1)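 Broth two-fold serial dilution run to CLSI guidelines. Chloromycin, norfloxacin and fluconazole served as reference drugs.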
Assay [1] relates to Aspergillus fumigatus. In words: Antifungal activity against Aspergillus fumigatus assessed as reduction in fungal cell viability incubated for 24 hrs by two fold serial dilution method. The format is functional. An outline of the steps: as §1
The subject of assay [2] is Pseudomonas aeruginosa. In words: Antibacterial activity against Pseudomonas aeruginosa ATCC 27853 assessed as reduction in bacterial cell viability incubated for 24 hrs by two fold serial dilution method. The following applies: ATCC 27853, 24 h. The format is functional. In short, it runs like this:
as §1

The subject of assay [3] is Aspergillus fumigatus. In words: Potency index, ratio of MIC of fluconazole to MIC of compound for antifungal activity against Aspergillus fumigatus assessed as reduction in […] incubated for 24 hrs by two fold serial dilution method. The format is functional.
Another assay relates to Acinetobacter baumannii. Kind of assay: Antibacterial activity against Acinetobacter baumannii assessed as reduction in bacterial cell viability incubated for 24 hrs by two fold serial dilution method. The format is functional. In short, it runs like this:
as §1

Assay [4] deals with Candida albicans. In words: Antifungal activity against Candida albicans ATCC 90023 assessed as reduction in fungal cell viability incubated for 24 hrs by two fold serial dilution method. Type of assay: functional. The following applies: ATCC 90023, 24 h. In short, it runs like this: as §1
Assay [5] has as its system Escherichia coli. Kind of assay: Antibacterial activity against Escherichia coli assessed as reduction in bacterial cell viability incubated for 24 hrs by two fold serial dilution method. The format is functional. In short, it runs like this:
as §1

A further assay has as its system Candida parapsilosis. Kind of assay: Antifungal activity against Candida parapsilosis ATCC 22019 assessed as reduction in fungal cell viability incubated for 24 hrs by two fold serial dilution method. The following applies: Lodderomyces parapsilosis, ATCC 22019, 24 h.
For assay [6], the system named is Escherichia coli. Kind of assay: Antibacterial activity against Escherichia coli ATCC 25922 assessed as reduction in bacterial cell viability incubated for 24 hrs by two fold serial dilution method. Type of assay: functional. The following applies: ATCC 25922, 24 h. In short, it runs like this: as §1
Another assay has as its system Klebsiella pneumoniae. Kind of assay: Antibacterial activity against Klebsiella pneumoniae assessed as reduction in bacterial cell viability incubated for 24 hrs by two fold serial dilution method. The format is functional. An outline of the steps:
as §1

In assay [7] the test system is Staphylococcus aureus. In words: Antibacterial activity against Staphylococcus aureus assessed as reduction in bacterial cell viability incubated for 24 hrs by two fold serial dilution method. Type of assay: functional. In short, it runs like this:
as §1

Assay [8] has as its system Staphylococcus aureus. Kind of assay: Antibacterial activity against methicillin resistant Staphylococcus aureus N315 assessed as reduction in bacterial cell viability incubated for 24 hrs by two fold serial dilution method. The format is functional. The following applies: N315, 24 h. An outline of the steps:
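MIC by two-fold serial dilution following CLSI, with chloromycin and norfloxacin as reference drugs.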

The subject of assay [9] is Candida albicans. Kind of assay: Antifungal activity against Candida albicans assessed as reduction in fungal cell viability incubated for 24 hrs by two fold serial dilution method. The format is functional. In short, it runs like this:
as §1

In assay [10] the test system is Pseudomonas aeruginosa. Kind of assay: Antibacterial activity against Pseudomonas aeruginosa assessed as reduction in bacterial cell viability incubated for 24 hrs by two fold serial dilution method. Type of assay: functional. An outline of the steps: as §1
Assay [11] relates to Staphylococcus aureus. In words: Antibacterial activity against Staphylococcus aureus ATCC 25923 assessed as reduction in bacterial cell viability incubated for 24 hrs by two fold serial dilution method. Type of assay: functional. The conditions noted are these: ATCC 25923, 24 h. An outline of the steps:
as §1

For a further assay, the system named is Candida tropicalis. Kind of assay: Antifungal activity against Candida tropicalis assessed as reduction in fungal cell viability incubated for 24 hrs by two fold serial dilution method. Type of assay: functional. In short, it runs like this:
as §1

In assay [12] the test system is Staphylococcus aureus. In words: Antibacterial activity against Staphylococcus aureus ATCC 29213 assessed as reduction in bacterial cell viability incubated for 24 hrs by two fold serial dilution method. Type of assay: functional. The conditions noted are these: ATCC 29213, 24 h. An outline of the steps: as §1
In assay [13] the test system is Staphylococcus aureus. Kind of assay: Antibacterial activity against methicillin resistant Staphylococcus aureus assessed as fold change after 16 serial passages at 0.5 times of MIC incubated for 12 hrs by sequential passaging method. Type of assay: functional.

As a reminder, the MIC is the lowest concentration that inhibits growth of the organism. With `CCn1cc(-c2csc(N)n2)c(=O)c2cc(F)c(N3CCN(C/C(C)=N/NC(N)=O)CC3)cc21`, the MIC with Enterococcus faecalis is 526 µM (≈ 256 µg/mL); in the assay on Aspergillus fumigatus [1] it was 263 µM (≈ 128 µg/mL); with Pseudomonas aeruginosa [2] it was 132 µM (≈ 64.2 µg/mL); in the assay with Acinetobacter baumannii it was 263 µM (≈ 128 µg/mL); in the assay on Candida albicans [4] it was 132 µM (≈ 64.2 µg/mL); in the assay on Escherichia coli [5], 263 µM (≈ 128 µg/mL). Also, the minimum inhibitory concentration (MIC) amounted to 66 µM (≈ 32.1 µg/mL) in the assay with Candida parapsilosis; 263 µM (≈ 128 µg/mL) with Escherichia coli [6]; 526 µM (≈ 256 µg/mL) in the assay with Klebsiella pneumoniae; 263 µM (≈ 128 µg/mL) in the assay with Staphylococcus aureus [7]; 66 µM (≈ 32.1 µg/mL) in the assay with Staphylococcus aureus [8]; 526 µM (≈ 256 µg/mL) in the assay on Candida albicans [9]. For the same compound, the MIC was found to be 263 µM (≈ 128 µg/mL) in the assay on Pseudomonas aeruginosa [10], 132 µM (≈ 64.2 µg/mL) in the assay on Staphylococcus aureus [11], 132 µM (≈ 64.2 µg/mL) with Candida tropicalis and 263 µM (≈ 128 µg/mL) in the assay with Staphylococcus aureus [12]. Moreover, in the assay on Aspergillus fumigatus [3], the Ratio amounted to 3.

With `CCn1cc(-c2csc(N)n2)c(=O)c2cc(N3CCN(C/C(C)=N/O)CC3)c(Cl)cc21`, the MIC in the assay with Enterococcus faecalis was 139 µM (≈ 64.1 µg/mL); in the assay on Aspergillus fumigatus [1] it was 278 µM (≈ 128 µg/mL); in the assay on Pseudomonas aeruginosa [2], 555 µM (≈ 256 µg/mL); in the assay with Acinetobacter baumannii it was 278 µM (≈ 128 µg/mL); with Candida albicans [4], 139 µM (≈ 64.1 µg/mL); in the assay with Escherichia coli [5], 69 µM (≈ 31.8 µg/mL). Besides, the MIC with Candida parapsilosis stood at 278 µM (≈ 128 µg/mL); in the assay on Escherichia coli [6] it was 278 µM (≈ 128 µg/mL); in the assay on Klebsiella pneumoniae it was 139 µM (≈ 64.1 µg/mL); with Staphylococcus aureus [7] it was 35 µM (≈ 16.1 µg/mL); in the assay on Staphylococcus aureus [8], 139 µM (≈ 64.1 µg/mL); in the assay on Candida albicans [9], 69 µM (≈ 31.8 µg/mL). In addition, the MIC in the assay with Pseudomonas aeruginosa [10] came to 139 µM (≈ 64.1 µg/mL); with Staphylococcus aureus [11], 17 µM (≈ 7.84 µg/mL); in the assay on Candida tropicalis, 278 µM (≈ 128 µg/mL); with Staphylococcus aureus [12], 139 µM (≈ 64.1 µg/mL).

For the compound `CCn1cc(-c2csc(N)n2)c(=O)c2cc(N3CCN(C/C(=N/OC)c4ccc(OC)cc4)CC3)c(Cl)cc21`, the MIC in the assay with Enterococcus faecalis is 451 µM (≈ 256 µg/mL); in the assay with Aspergillus fumigatus [1], 451 µM (≈ 256 µg/mL); with Pseudomonas aeruginosa [2], 451 µM (≈ 256 µg/mL); with Acinetobacter baumannii, 451 µM (≈ 256 µg/mL); in the assay on Candida albicans [4], 226 µM (≈ 128 µg/mL); in the assay with Escherichia coli [5], 451 µM (≈ 256 µg/mL). Further, the MIC in the assay with Candida parapsilosis, in the assay on Escherichia coli [6], in the assay with Klebsiella pneumoniae, in the assay with Staphylococcus aureus [7], in the assay with Staphylococcus aureus [8] and in the assay with Candida albicans [9] was 451 µM (≈ 256 µg/mL) each time. Further, the MIC in the assay with Pseudomonas aeruginosa [10] was 451 µM (≈ 256 µg/mL); with Staphylococcus aureus [11], 451 µM (≈ 256 µg/mL); in the assay on Candida tropicalis, 226 µM (≈ 128 µg/mL); with Staphylococcus aureus [12], 451 µM (≈ 256 µg/mL).

Regarding `CCn1cc(C(=O)O)c(=O)c2cc(F)c(N3CCNCC3)cc21` [NORFLOXACIN], the MIC came to 13 µM (≈ 4.15 µg/mL) in the assay on Enterococcus faecalis; 2 µM (≈ 0.639 µg/mL) in the assay with Pseudomonas aeruginosa [2]; 25 µM (≈ 7.98 µg/mL) in the assay on Acinetobacter baumannii; 50 µM (≈ 16 µg/mL) in the assay on Escherichia coli [5]; 25 µM (≈ 7.98 µg/mL) in the assay on Escherichia coli [6]; 13 µM (≈ 4.15 µg/mL) in the assay with Klebsiella pneumoniae. For the same compound, the MIC in the assay with Staphylococcus aureus [7] came out at 6 µM (≈ 1.92 µg/mL); with Staphylococcus aureus [8] it was 25 µM (≈ 7.98 µg/mL); in the assay with Pseudomonas aeruginosa [10], 6 µM (≈ 1.92 µg/mL); with Staphylococcus aureus [11] it was 3 µM (≈ 0.958 µg/mL); with Staphylococcus aureus [12], 3 µM (≈ 0.958 µg/mL). Also, the “fold change (FC)” value with Staphylococcus aureus [13] came out at 16.

Regarding `CCn1cc(-c2csc(N)n2)c(=O)c2cc(F)c(N3CCN(C/C(=N/OC)c4ccc(OC)cc4)CC3)cc21`, the MIC in the assay with Enterococcus faecalis stood at 232 µM (≈ 128 µg/mL); in the assay on Aspergillus fumigatus [1], 465 µM (≈ 256 µg/mL); with Pseudomonas aeruginosa [2] it was 465 µM (≈ 256 µg/mL); in the assay on Acinetobacter baumannii, 465 µM (≈ 256 µg/mL); in the assay on Candida albicans [4] it was 465 µM (≈ 256 µg/mL); in the assay on Escherichia coli [5], 465 µM (≈ 256 µg/mL). For the same compound, the MIC came to 465 µM (≈ 256 µg/mL) with Candida parapsilosis; 232 µM (≈ 128 µg/mL) with Escherichia coli [6]; 465 µM (≈ 256 µg/mL) in the assay on Klebsiella pneumoniae; 465 µM (≈ 256 µg/mL) in the assay with Staphylococcus aureus [7]; 465 µM (≈ 256 µg/mL) in the assay with Staphylococcus aureus [8]; 232 µM (≈ 128 µg/mL) in the assay with Candida albicans [9]. In addition, the MIC with Pseudomonas aeruginosa [10] was determined as 465 µM (≈ 256 µg/mL); in the assay on Staphylococcus aureus [11], 465 µM (≈ 256 µg/mL); in the assay on Candida tropicalis, 232 µM (≈ 128 µg/mL); in the assay on Staphylococcus aureus [12], 465 µM (≈ 256 µg/mL).
